Assay results reported in ChEMBL document CHEMBL1212783, “Cellular pharmacology of the anti-hepatitis B virus agent beta-L-2',3'-didehydro-2',3'-dideoxy-N4-hydroxycytidine: relevance for activation in HepG2 cells” (Antimicrob Agents Chemother, 2010).

How the values were obtained:
Hepatitis B virus [1] = assay: Antiviral activity against HBV infected in human HepG2(2.2.15) cells; type: functional; details: read-out: ED50 (the source's name)
HepG2 [2] = assay: Drug metabolism in human HepG2 cells assessed as compound monophosphate level per 10^6 cells at 10 uM after 6 hrs by reversed-phase HPLC analysis; type: ADME, cell-based; details: hepg2, 6 h
Outline: (§1)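 HepG2 cells were grown in DMEM with 10% FBS and 1 mM pyruvate at 37°C, 5% CO2. They were seeded at 2.5 × 10^6/well and exposed after adherence to 2 or 10 μM [3H]-labelled nucleoside (440 or 1,000 dpm/pmol) for 6–24 h. Cells were washed in ice-cold PBS, trypsinized and counted (viability >95%). Metabolites were extracted twice in 60% methanol at −20°C for 16 h. Extracts were separated by ion-pair reverse-phase C18 HPLC and counted by fraction scintillation. Phosphates were identified by UV spectra, a triphosphate standard and alkaline phosphatase digestion.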

HepG2 [3] = assay: Drug metabolism in human HepG2 cells assessed as compound monophosphate level per 10^6 cells at 2 uM after 18 hrs by reversed-phase HPLC analysis; type: ADME, cell-based; details: hepg2, 18 h; outline: as §1
HepG2 [4] = assay: Drug metabolism in human HepG2 cells assessed as compound diphosphate level per 10^6 cells at 10 uM after 6 hrs by reversed-phase HPLC analysis; type: ADME, cell-based; details: hepg2, 6 h; outline: as §1
HepG2 [5] = assay: Drug metabolism in human HepG2 cells assessed as compound diphosphate level per 10^6 cells at 10 uM after 18 hrs by reversed-phase HPLC analysis; type: ADME, cell-based; details: hepg2, 18 h; outline: as §1
HepG2 [6] = assay: Drug metabolism in human HepG2 cells assessed as compound monophosphate level per 10^6 cells at 10 uM after 12 hrs by reversed-phase HPLC analysis; type: ADME, cell-based; details: hepg2, 12 h; outline: as §1
HepG2 [7] = assay: Drug metabolism in human HepG2 cells assessed as compound monophosphate level per 10^6 cells at 2 uM after 24 hrs by reversed-phase HPLC analysis; type: ADME, cell-based; details: hepg2, 24 h; outline: as §1
HepG2 [8] = assay: Drug metabolism in human HepG2 cells assessed as compound monophosphate level per 10^6 cells at 2 uM after 6 hrs by reversed-phase HPLC analysis; type: ADME, cell-based; details: hepg2, 6 h; outline: as §1
HepG2 [9] = assay: Drug metabolism in human HepG2 cells assessed as compound monophosphate level per 10^6 cells at 10 uM after 24 hrs by reversed-phase HPLC analysis; type: ADME, cell-based; details: hepg2, 24 h; outline: as §1
HepG2 [10] = assay: Drug metabolism in human HepG2 cells assessed as compound diphosphate level per 10^6 cells at 2 uM after 18 hrs by reversed-phase HPLC analysis; type: ADME, cell-based; details: hepg2, 18 h; outline: as §1
HepG2 [11] = assay: Drug metabolism in human HepG2 cells assessed as compound diphosphate level per 10^6 cells at 2 uM after 6 hrs by reversed-phase HPLC analysis; type: ADME, cell-based; details: hepg2, 6 h; outline: as §1
HepG2 [12] = assay: Drug metabolism in human HepG2 cells assessed as compound triphosphate level per 10^6 cells at 2 uM after 12 hrs by reversed-phase HPLC analysis; type: ADME, cell-based; details: hepg2, 12 h; outline: as §1
HepG2 [13] = assay: Drug metabolism in human HepG2 cells assessed as compound triphosphate level per 10^6 cells at 2 uM after 18 hrs by reversed-phase HPLC analysis; type: ADME, cell-based; details: hepg2, 18 h; outline: as §1
HepG2 [14] = assay: Drug metabolism in human HepG2 cells assessed as compound diphosphate level per 10^6 cells at 10 uM after 12 hrs by reversed-phase HPLC analysis; type: ADME, cell-based; details: hepg2, 12 h; outline: as §1
HepG2 [15] = assay: Drug metabolism in human HepG2 cells assessed as compound diphosphate level per 10^6 cells at 2 uM after 24 hrs by reversed-phase HPLC analysis; type: ADME, cell-based; details: hepg2, 24 h; outline: as §1
HepG2 [16] = assay: Drug metabolism in human HepG2 cells assessed as compound diphosphate level per 10^6 cells at 2 uM after 12 hrs by reversed-phase HPLC analysis; type: ADME, cell-based; details: hepg2, 12 h; outline: as §1
HepG2 [17] = assay: Drug metabolism in human HepG2 cells assessed as compound diphosphate level per 10^6 cells at 10 uM after 24 hrs by reversed-phase HPLC analysis; type: ADME, cell-based; details: hepg2, 24 h; outline: as §1
HepG2 [18] = assay: Drug metabolism in human HepG2 cells assessed as compound triphosphate level per 10^6 cells at 2 uM after 6 hrs by reversed-phase HPLC analysis; type: ADME, cell-based; details: hepg2, 6 h; outline: as §1
HepG2 [19] = assay: Drug metabolism in human HepG2 cells assessed as compound triphosphate level per 10^6 cells at 10 uM after 24 hrs by reversed-phase HPLC analysis; type: ADME, cell-based; details: hepg2, 24 h; outline: as §1
HepG2 [20] = assay: Drug metabolism in human HepG2 cells assessed as compound triphosphate level per 10^6 cells at 10 uM after 6 hrs by reversed-phase HPLC analysis; type: ADME, cell-based; details: hepg2, 6 h; outline: as §1
[21] = Cytotoxicity against human HepG2 cells at 2 uM after 48 hrs; type: cell-based; details: read-out: INH
Outline: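 HepG2 cells were preincubated 24 h with 3 μM 3-deazauridine, then exposed for a second 24 h to 3 μM deazauridine plus 2 μM tritiated test nucleoside. Read-out was inhibition of HepG2 cell growth over the 48 h.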

HepG2 [22] = assay: Drug metabolism in human HepG2 cells assessed as compound monophosphate level per 10^6 cells at 2 uM after 12 hrs by reversed-phase HPLC analysis; type: ADME, cell-based; details: hepg2, 12 h; outline: as §1
HepG2 [23] = assay: Drug metabolism in human HepG2 cells assessed as compound triphosphate level per 10^6 cells at 10 uM after 18 hrs by reversed-phase HPLC analysis; type: ADME, cell-based; details: hepg2, 18 h; outline: as §1
HepG2 [24] = assay: Drug metabolism in human HepG2 cells assessed as compound triphosphate level per 10^6 cells at 2 uM after 24 hrs by reversed-phase HPLC analysis; type: ADME, cell-based; details: hepg2, 24 h; outline: as §1
HepG2 [25] = assay: Drug metabolism in human HepG2 cells assessed as compound monophosphate level per 10^6 cells at 10 uM after 18 hrs by reversed-phase HPLC analysis; type: ADME, cell-based; details: hepg2, 18 h; outline: as §1
HepG2 [26] = assay: Drug metabolism in human HepG2 cells assessed as compound triphosphate level per 10^6 cells at 10 uM after 12 hrs by reversed-phase HPLC analysis; type: ADME, cell-based; details: hepg2, 12 h; outline: as §1
[27] = Cytotoxicity against human HepG2 cells; type: cell-based; details: read-out: CD50 (the source's name)
Hepatitis B virus [28] = assay: Inhibition of HBV DNA polymerase at 1 uM
[29] = Half life in human HepG2 cells by HPLC analysis; type: ADME, cell-based
Outline: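 HepG2 cells (1.5 × 10^6/well) were loaded 24 h with 10 μM [3H]-labelled nucleoside, washed three times and chased in drug-free medium. Cells were harvested at intervals, then counted and methanol-extracted. Mono-, di- and triphosphates were quantified by radio-HPLC. t1/2 was calculated as 0.693/κ, where κ is the terminal slope of a semilog plot of intracellular phosphate level versus time.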

O=c1nc(NO)ccn1[C@@H]1C=C[C@H](CO)O1
EC50 (Hepatitis B virus [1]): 0.03 µM
Stability (HepG2 [2]): 4.4 pmol
Stability (HepG2 [3]): 2.3 pmol
Stability (HepG2 [4]): 11.5 pmol
Stability (HepG2 [5]): 30.3 pmol
Stability (HepG2 [6]): 5.6 pmol
Stability (HepG2 [7]): 4 pmol
Stability (HepG2 [8]): 0.5 pmol
Stability (HepG2 [9]): 11.5 pmol
Stability (HepG2 [10]): 6.6 pmol
Stability (HepG2 [11]): 1.3 pmol
Stability (HepG2 [12]): 3.1 pmol
Stability (HepG2 [13]): 3.8 pmol
Stability (HepG2 [14]): 22.6 pmol
Stability (HepG2 [15]): 9.8 pmol
Stability (HepG2 [16]): 4.5 pmol
Stability (HepG2 [17]): 43.5 pmol
Stability (HepG2 [18]): 1.1 pmol
Stability (HepG2 [19]): 19.4 pmol
Stability (HepG2 [20]): 5.3 pmol
cytotoxicity at 48 h, 2 µM [21]: 11%
Stability (HepG2 [22]): 1.3 pmol
Stability (HepG2 [23]): 15.2 pmol
Stability (HepG2 [24]): 5.3 pmol
Stability (HepG2 [25]): 7.3 pmol
Stability (HepG2 [26]): 10.4 pmol

Nc1ccn([C@@H]2C=C[C@H](CO)O2)c(=O)n1
CC50 [27]: 20 µM

O=c1nc(NO)ccn1[C@@H]1C=C[C@H](COP(=O)(O)OP(=O)(O)OP(=O)(O)O)O1
inhibition (Hepatitis B virus [28]): 90%
half-life [29]: 29.7 h

O=c1nc(NO)ccn1[C@@H]1C=C[C@H](COP(=O)(O)OP(=O)(O)O)O1
half-life [29]: 18.6 h
